Measurements reported in article PMC7993274 (Clinical and Translational Science, 2020).

Legend:
[1] = Treatment-emergent adverse events, SAD period; assay type: in vivo, human
Summary of the method: (§1)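 Double-blind, placebo-controlled study in healthy men and nonchildbearing women aged 18–55 y. The SAD period gave one fasted oral dose; the MAD period gave fed dosing q.d. for 10 days, plus a separate b.i.d. cohort. TEAEs, serious AEs and discontinuation AEs were monitored ≥28 days after the last dose. Vital signs, physical exam, 12-lead ECG, hematology, clinical chemistry and urinalysis were also recorded. Data summarized descriptively.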

[2] = pH 6.5; background statement, no reference given; cited from earlier work
[3] = Clinical laboratory parameters, vital signs, ECG and overall safety; assay type: in vivo, human
Summary of the method: as §1

Cn1cc(-c2cn3nccc3c(-c3cnn([C@]4(CC#N)C[C@@H](C#N)C4)c3)n2)cn1 [PF‐06826647]
Participants with TEAEs: Edema ([1]; SAD 100 mg (n = 7)): 1 (14.3) n (%) | Participants with TEAEs: Face edema ([1]; SAD 100 mg (n = 7)): 1 (14.3) n (%) | Participants with TEAEs: Gastrointestinal disorders (SOC) ([1]; SAD 100 mg (n = 7)): 1 (14.3) n (%) | Participants with TEAEs: General disorders and administration site conditions (SOC) ([1]; SAD 100 mg (n = 7)): 1 (14.3) n (%) | Participants with TEAEs: Headache ([1]; SAD 100 mg (n = 7)): 1 (14.3) n (%) | Participants with TEAEs: Injury, poisoning, and procedural complications (SOC) ([1]; SAD 100 mg (n = 7)): 1 (14.3) n (%) | Participants with TEAEs: Investigations (SOC) ([1]; SAD 100 mg (n = 7)): 0 n (%) | Participants with TEAEs: Nausea ([1]; SAD 100 mg (n = 7)): 1 (14.3) n (%) | Participants with TEAEs: Nervous system disorders (SOC) ([1]; SAD 100 mg (n = 7)): 1 (14.3) n (%) | Participants with TEAEs: Periorbital hematoma ([1]; SAD 100 mg (n = 7)): 1 (14.3) n (%) | Participants with TEAEs: Periorbital hemorrhage ([1]; SAD 100 mg (n = 7)): 1 (14.3) n (%) | Participants with TEAEs: Peripheral swelling ([1]; SAD 100 mg (n = 7)): 0 n (%) | Participants with TEAEs: Pruritus ([1]; SAD 100 mg (n = 7)): 1 (14.3) n (%) | Participants with TEAEs: Rash ([1]; SAD 100 mg (n = 7)): 1 (14.3) n (%) | Participants with TEAEs: Skin and subcutaneous tissue disorders (SOC) ([1]; SAD 100 mg (n = 7)): 1 (14.3) n (%) | Participants with TEAEs: Urticaria ([1]; SAD 100 mg (n = 7)): 1 (14.3) n (%) | SAEs ([1]; SAD 100 mg (n = 7)): 0 n | Severe AEs ([1]; SAD 100 mg (n = 7)): 0 n | AEs ([1]; SAD 400 mg (n = 8)): 0 n | AEs leading to study drug dose reduction or interruption ([1]; SAD 400 mg (n = 8)): 0 n | Participants with AEs ([1]; SAD 400 mg (n = 8)): 0 n (%) | Participants with TEAEs: Alanine aminotransferase increased ([1]; SAD 400 mg (n = 8)): 0 n (%) | Participants with TEAEs: Aspartate aminotransferase increased ([1]; SAD 400 mg (n = 8)): 0 n (%) | Participants with TEAEs: Edema ([1]; SAD 400 mg (n = 8)): 0 n (%) | Participants with TEAEs: Face edema ([1]; SAD 400 mg (n = 8)): 0 n (%) | Participants with TEAEs: Gastrointestinal disorders (SOC) ([1]; SAD 400 mg (n = 8)): 0 n (%) | Participants with TEAEs: General disorders and administration site conditions (SOC) ([1]; SAD 400 mg (n = 8)): 0 n (%) | Participants with TEAEs: Headache ([1]; SAD 400 mg (n = 8)): 0 n (%) | Participants with TEAEs: Injury, poisoning, and procedural complications (SOC) ([1]; SAD 400 mg (n = 8)): 0 n (%) | Participants with TEAEs: Investigations (SOC) ([1]; SAD 400 mg (n = 8)): 0 n (%) | Participants with TEAEs: Nausea ([1]; SAD 400 mg (n = 8)): 0 n (%) | Participants with TEAEs: Nervous system disorders (SOC) ([1]; SAD 400 mg (n = 8)): 0 n (%) | Participants with TEAEs: Periorbital hematoma ([1]; SAD 400 mg (n = 8)): 0 n (%) | Participants with TEAEs: Periorbital hemorrhage ([1]; SAD 400 mg (n = 8)): 0 n (%) | Participants with TEAEs: Peripheral swelling ([1]; SAD 400 mg (n = 8)): 0 n (%) | Participants with TEAEs: Pruritus ([1]; SAD 400 mg (n = 8)): 0 n (%) | Participants with TEAEs: Rash ([1]; SAD 400 mg (n = 8)): 0 n (%) | Participants with TEAEs: Skin and subcutaneous tissue disorders (SOC) ([1]; SAD 400 mg (n = 8)): 0 n (%) | Participants with TEAEs: Urticaria ([1]; SAD 400 mg (n = 8)): 0 n (%) | SAEs ([1]; SAD 400 mg (n = 8)): 0 n | Severe AEs ([1]; SAD 400 mg (n = 8)): 0 n | AEs ([1]; SAD 1,600 mg (n = 6)): 3 n | AEs leading to study drug dose reduction or interruption ([1]; SAD 1,600 mg (n = 6)): 0 n | Participants with AEs ([1]; SAD 1,600 mg (n = 6)): 2 (33.3) n (%) | Participants with TEAEs: Alanine aminotransferase increased ([1]; SAD 1,600 mg (n = 6)): 1 (16.7) n (%) | Participants with TEAEs: Aspartate aminotransferase increased ([1]; SAD 1,600 mg (n = 6)): 1 (16.7) n (%) | Participants with TEAEs: Edema ([1]; SAD 1,600 mg (n = 6)): 0 n (%) | Participants with TEAEs: Face edema ([1]; SAD 1,600 mg (n = 6)): 0 n (%) | Participants with TEAEs: Gastrointestinal disorders (SOC) ([1]; SAD 1,600 mg (n = 6)): 0 n (%) | Participants with TEAEs: General disorders and administration site conditions (SOC) ([1]; SAD 1,600 mg (n = 6)): 1 (16.7) n (%) | Participants with TEAEs: Headache ([1]; SAD 1,600 mg (n = 6)): 0 n (%) | Participants with TEAEs: Injury, poisoning, and procedural complications (SOC) ([1]; SAD 1,600 mg (n = 6)): 0 n (%) | Participants with TEAEs: Investigations (SOC) ([1]; SAD 1,600 mg (n = 6)): 1 (16.7) n (%) | Participants with TEAEs: Nausea ([1]; SAD 1,600 mg (n = 6)): 0 n (%) | Participants with TEAEs: Nervous system disorders (SOC) ([1]; SAD 1,600 mg (n = 6)): 0 n (%) | Participants with TEAEs: Periorbital hematoma ([1]; SAD 1,600 mg (n = 6)): 0 n (%) | Participants with TEAEs: Periorbital hemorrhage ([1]; SAD 1,600 mg (n = 6)): 0 n (%) | Participants with TEAEs: Peripheral swelling ([1]; SAD 1,600 mg (n = 6)): 1 (16.7) n (%) | Participants with TEAEs: Pruritus ([1]; SAD 1,600 mg (n = 6)): 0 n (%) | Participants with TEAEs: Rash ([1]; SAD 1,600 mg (n = 6)): 0 n (%) | Participants with TEAEs: Skin and subcutaneous tissue disorders (SOC) ([1]; SAD 1,600 mg (n = 6)): 0 n (%) | Participants with TEAEs: Urticaria ([1]; SAD 1,600 mg (n = 6)): 0 n (%) | SAEs ([1]; SAD 1,600 mg (n = 6)): 0 n | Severe AEs ([1]; SAD 1,600 mg (n = 6)): 0 n | solubility [2]: ~ 0.3 μg/mL | increase in median platelet count from baseline ([3]; SAD 1,600 mg (placebo: 6% decrease)): 28% | changes in lipid parameters (LDL, HDL, total cholesterol) ([3]; SAD and MAD treatment groups): small, and similar to those observed in the placebo group | intensity of TEAEs ([3]; all TEAEs): mild in intensity | lymphocyte counts ([3]; assessment period): No clinically meaningful changes | neutrophil counts ([3]; assessment period): No clinically meaningful changes | events of acne or aphthous ulcers ([3]; either treatment period): No events of acne or aphthous ulcers were reported | serum cystatin C, serum creatinine‐based and cystatin C‐based eGFR ([3]; human, in vivo): No clinically meaningful changes | vital signs, ECG parameters, physical examination ([3]; human, in vivo): No clinically significant findings | platelet counts ([3]; participants receiving PF‐06826647): remained within the normal range | tolerability ([3]; single ≤ 1,600 mg, multiple ≤ 1,200 mg q.d., 200 mg b.i.d., 10‐day dosing): well‐tolerated | serum creatinine increase from baseline ([3]; some participants, isolated timepoints): up to 0.3 mg/dL | participants with gastrointestinal AEs ([3]; whole study, three participants): 4%
